Yeast lifespan up = extends the lifespan of yeast. S. cerevisiae growth with nicotinamide, OD615; deaD strain in restrictive glucose medium. inhibition of the nicotinamide effect, % at 10 µM. 130,000 compounds, 0.68% hits;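 active means inhibition above a set limit, placed 3 SD over the median of all compounds, cut at about 26% in these data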;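 further: 0% = nicotinamide-treated wells and 100% = cells grown without nicotinamide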
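Buffer or medium: CSMM-D glucose medium, restrictive; test system: modified budding yeast, DeaD strain; compound: single dose 10 µM compound, 0.25% DMSO; schedule: culture preincubation 4 h, compound exposure 48 h, both 30 °C; detection: optical density (absorbance) at 615 nm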
BB579 growth dn = yeast BB579 growth reduction in restrictive medium. inhibition, % at 10 µM. AID 804. 140,000 compounds, 0.51% hits. S. cerevisiae BB579 growth, OD615, 48 h;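 active means inhibition above a set limit, 3 SD over the mean compound inhibition, cut at about 44% in these data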
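controls = amphotericin B 10 µg/mL, positive | assay system = DeaD yeast strain BB579 | schedule = 48 h compound exposure at 30 °C after 4 h preincubation | detection = OD615 turbidity measurement | medium = restrictive CSMM-D medium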
PostGolgi yeast = growth inhibition of a yeast mutant, post-Golgi transport screen; post-Golgi transport phenotypic cell assay; 98,000 compounds, 0.9% hits; inhibition, % at 10 µM; AID 739;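 further: yeast cells grown in 1536-well plates; yeast grown about 18 h at 30C before absorbance read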
PostGolgi ctrl = growth of the yeast control strain, post-Golgi counter-screen; efflux-deficient yeast background strain, growth absorbance A615, 16 h; inhibition, % at 10 µM; 98,000 compounds, 5% hits; AID 738
* = called active by the depositor; . = no result given. Only a selection was taken, and hits are over-represented in it overall. Unless noted, no stated cut-off is given here; in the data, active means inhibition above about 30%; inactive means the rest.

SMILES	Yeast lifespan up	BB579 growth dn	PostGolgi yeast	PostGolgi ctrl
O=c1[nH]c(=O)n(Cc2ccc(F)cc2)c(O)c1C=NCCN1CCCCC1	-31	7	18	33*
CC1=C(/C=C/c2ccccc2)CCN(C)C1	-3	-8	-3	4
CCCCn1c(=O)c(C(=O)Nc2cnccn2)c(O)c2ccccc21	80*	-36	7	26
CC(C)Cc1[nH]c(=O)c(C#N)c2c1CCC2	-12	11	35*	-4
CC(C)CCn1c(=O)c(C(=O)Nc2ccccc2S(N)(=O)=O)c(O)c2ccccc21	-14	-29	4	22
O=C1/C(=C\c2cc3c(cc2Br)OCO3)N2CCC1CC2	2	-27	.	.
Cc1nc2c(c(C)nn2-c2ccccc2)c(C)c1CCC(=O)N1CCC2(CC1)OCCO2	-35	-54	8	34*
Cc1cc(C)cc(N2C(=O)NC(=O)/C(=C\c3cccn3-c3ccccc3)C2=O)c1	25	-56	.	.
O=C1C=Cc2ccccc2C1=O	31*	-32	.	.
C[C@]12CC[C@@H](O)C[C@@H]1CC[C@@H]1[C@@H]2CC[C@]2(C)[C@@H](O)CC[C@@H]12	29*	-45	.	.

Screens from PubChem BioAssay.
